Reference: ChEMBL document CHEMBL4038291, “Discovery of novel benzothienoazepine derivatives as potent inhibitors of respiratory syncytial virus” (Bioorg Med Chem Lett, 2017)
Calls of active or inactive are those of the source. The rule behind the calls is not given here.

What was measured:
[1] = Cytotoxicity against human Hep2 cells; format: cell-based; details: HEp-2 cells
[2] = Inhibition of Respiratory syncytial virus B WST RNA-directed RNA polymerase L infected in human Hep2 cells assessed as reduction in virus-induced cytopathic effect measured after 6 days by resazurin dye based fluorescence assay; format: cell-based; details: HEp-2, 144 h
Summary of the method: (§1)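 Read-out is cytopathic effect of RSV infection in HEp-2 cells. IC50 is the concentration reducing CPE by 50%. Values averaged from 2 experiments.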

[3] = Inhibition of RSV A2 RNA-directed RNA polymerase L infected in human Hep2 cells assessed as reduction in virus-induced cytopathic effect measured after 5 days by resazurin dye based fluorescence assay; format: cell-based; details: human respiratory syncytial virus, HEp-2, 120 h; summary of the method: as §1
[4] = biological target: T1, Protein M2-1 (Human respiratory syncytial virus A (strain A2)) (UniProt P04545); assay: Inhibition of Respiratory syncytial virus A2 M2-1 by luciferase reporter-based RSV minigenome assay
T1 sequence (whole entry): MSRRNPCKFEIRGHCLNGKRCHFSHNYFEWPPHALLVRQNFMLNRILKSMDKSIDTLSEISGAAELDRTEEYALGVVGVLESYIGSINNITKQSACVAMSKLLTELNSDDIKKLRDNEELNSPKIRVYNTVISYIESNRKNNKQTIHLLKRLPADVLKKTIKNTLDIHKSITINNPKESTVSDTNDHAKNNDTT

[5] = test system: Human respiratory syncytial virus A2; assay: Antiviral activity against Respiratory syncytial virus A2 infected in human Hep2 cells at 0.001 to 3.125 ug/ml after 6 passages; format: functional, cell-based
[6] = test system: Human respiratory syncytial virus A strain Long; assay: Antiviral activity against human respiratory syncytial virus A strain long infected in cotton rat assessed as reduction in NS1 expression administered intranasally pretreated for 4 hrs followed by viral infection measured after 4 days by RT-qPCR analysis; format: functional
[7] = Antiviral activity against human respiratory syncytial virus A strain long infected in cotton rat assessed as reduction in plaque forming units in lungs at 0.33 to 3.3 mg/ml administered intranasally pretreated for 4 hrs followed by viral infection measured after 4 days; format: functional
[8] = test system: Human respiratory syncytial virus A strain Long; assay: Antiviral activity against human respiratory syncytial virus A strain long infected in cotton rat assessed as reduction in lung viral load administered intranasally pretreated for 4 hrs followed by viral infection measured after 4 days by plaque assay; format: functional
Nucleoprotein = biological target: T2, Nucleoprotein (Human respiratory syncytial virus A (strain A2), UniProt P03418); assay: (§2) Inhibition of Respiratory syncytial virus A2 protein N by luciferase reporter-based RSV minigenome assay
T2 sequence (P03418 whole entry): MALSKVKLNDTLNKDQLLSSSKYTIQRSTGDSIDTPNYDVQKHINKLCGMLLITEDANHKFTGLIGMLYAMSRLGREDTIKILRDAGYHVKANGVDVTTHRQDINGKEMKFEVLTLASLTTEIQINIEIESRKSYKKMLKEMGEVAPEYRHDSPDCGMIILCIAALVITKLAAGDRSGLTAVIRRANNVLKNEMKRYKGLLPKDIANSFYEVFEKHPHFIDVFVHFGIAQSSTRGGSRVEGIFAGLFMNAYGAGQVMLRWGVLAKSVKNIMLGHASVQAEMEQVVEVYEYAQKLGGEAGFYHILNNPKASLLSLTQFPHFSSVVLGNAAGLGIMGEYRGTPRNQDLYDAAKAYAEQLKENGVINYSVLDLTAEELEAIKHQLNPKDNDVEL

[9] = biological target: T3, Nucleoprotein (Human respiratory syncytial virus A (strain A2)) (UniProt P03418); assay: as §2
T3 sequence (whole entry): T2 sequence (P03418 whole entry)

[10] = test system: Human respiratory syncytial virus A2; assay: Inhibition of Respiratory syncytial virus A2 RNA-directed RNA polymerase L by luciferase reporter-based RSV minigenome assay
Phosphoprotein = Phosphoprotein (Human respiratory syncytial virus A (strain A2), UniProt P03421); assay: (§3) Inhibition of Respiratory syncytial virus A2 protein P by luciferase reporter-based RSV minigenome assay
Sequence of Phosphoprotein (P03421 whole entry): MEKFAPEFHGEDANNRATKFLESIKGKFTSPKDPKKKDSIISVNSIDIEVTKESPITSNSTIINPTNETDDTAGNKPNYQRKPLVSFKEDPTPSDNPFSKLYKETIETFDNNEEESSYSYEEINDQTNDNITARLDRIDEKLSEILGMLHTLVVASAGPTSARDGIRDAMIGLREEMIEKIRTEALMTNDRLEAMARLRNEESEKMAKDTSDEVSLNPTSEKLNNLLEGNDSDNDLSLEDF

[11] = biological target: Phosphoprotein (Human respiratory syncytial virus A (strain A2)) (UniProt P03421); assay: as §3
Sequence of Phosphoprotein (Human respiratory syncytial virus A (strain A2)) (P03421 whole entry): as above

SMILES | CC50 [1] [nM] | IC50 [2] [nM] | IC50 [3] [nM] | other results
O=C(Nc1ccc(C(=O)N2CCc3cc(-c4nc5ccccc5[nH]4)sc3-c3ccccc32)cc1)c1ccc(C(F)(F)F)nc1N1CC2(CCOCC2)C1 | > 13600 | > 1360 | 7.3 | 
O=C(Nc1ccc(C(=O)N2CCc3cc(-c4nc5c(C(F)(F)F)cccc5[nH]4)sc3-c3ccccc32)cc1)c1cccnc1N1CC2(CCOCC2)C1 | > 13600 | 38.8 | 0.6 | 
O=C(Nc1ccc(C(=O)N2CCc3cc(-c4nc5c(Cl)cccc5[nH]4)sc3-c3ccccc32)cc1)c1cccnc1N1CC2(CCOCC2)C1 | > 14200 | 30.7 | 0.8 | 
N#Cc1ccc2[nH]c(-c3cc4c(s3)-c3ccccc3N(C(=O)c3ccc(NC(=O)c5cccnc5N5CC6(CCOCC6)C5)cc3)CC4)nc2c1 | > 14400 | 162 | 0.5 | 
O=C(NC1CC1)c1cc2c(s1)-c1ccccc1N(C(=O)c1ccc(NC(=O)c3cccnc3N3CC4(CCOCC4)C3)cc1)CC2 | 6410 | 286 | 2.2 | 
Cc1cnc(N2CC3(CCOCC3)C2)c(C(=O)Nc2ccc(C(=O)N3CCc4cc(-c5cn6ccccc6n5)sc4-c4ccccc43)cc2)c1 | > 14600 | 14.4 | 1.8 | 
O=C(Nc1ccc(C(=O)N2CCc3cc(-c4cc5ccccc5[nH]4)sc3-c3ccccc32)cc1)c1cccnc1N1CC2(CCOCC2)C1 | > 15000 | 1020 | 1.5 | 
Cc1cnc(N2CC3(CCOCC3)C2)c(C(=O)Nc2ccc(C(=O)N3CCc4cc(-c5cc6ccccn6n5)sc4-c4ccccc43)cc2)c1 | > 14600 | 8.1 | 0.7 | 
O=C(Nc1ccc(C(=O)N2CCc3cc(-c4nc5cncnc5[nH]4)sc3-c3ccccc32)cc1)c1cccnc1N1CC2(CCOCC2)C1 | > 14900 | > 1500 | 13.1 | 
Cc1cnc(N2CC3(CCOCC3)C2)c(C(=O)Nc2ccc(C(=O)N3CCc4cc(-c5ncc(C)[nH]5)sc4-c4ccccc43)cc2)c1 | > 15500 | 3.3 | 0.7 | 
COc1ccc(C(=O)Nc2ccc(C(=O)N3CCc4cc(-c5nc6ccccc6[nH]5)sc4-c4ccccc43)cc2)c(N2CC3(CCOCC3)C2)n1 | > 14300 | 37.8 | 0.5 | 
O=C(Nc1ccccc1)c1cc2c(s1)-c1ccccc1N(C(=O)c1ccc(NC(=O)c3cccnc3N3CC4(CCOCC4)C3)cc1)CC2 | > 14900 | 283 | 0.5 | 
O=C(Nc1ccc(C(=O)N2CCc3cc(-c4nc5c(F)cccc5[nH]4)sc3-c3ccccc32)cc1)c1cccnc1N1CC2(CCOCC2)C1 | > 14600 | 90.9 | 1.6 | 
Cc1ccnc(N2CC3(CCOCC3)C2)c1C(=O)Nc1ccc(C(=O)N2CCc3cc(-c4nc5ccccc5[nH]4)sc3-c3ccccc32)cc1 |  | > 1470 |  | 
Cc1cnc(N2CC3(CCOCC3)C2)c(C(=O)Nc2ccc(C(=O)N3CCc4cc(-c5nc6cccc(F)c6[nH]5)sc4-c4ccccc43)cc2)c1 | > 14300 | 2.1 | 1.4 | inhibition [4]: Dose-dependent effect; Activity [5]: inactive; Activity [6]: Dose-dependent effect; Activity [7]: <2.3 log10PFU; Activity [8]: Active; IC50 (Nucleoprotein): 2 nM; inhibition [9]: Dose-dependent effect; inhibition [10]: Dose-dependent effect; IC50 (Phosphoprotein): 2 nM; inhibition [11]: Dose-dependent effect
CC(C)c1cnc(N2CC3(CCOCC3)C2)c(C(=O)Nc2ccc(C(=O)N3CCc4cc(-c5nc6ccccc6[nH]5)sc4-c4ccccc43)cc2)c1 | > 14100 | > 1410 | 5.7 | 
Cc1cnc(N2CC3(CCOCC3)C2)c(C(=O)Nc2ccc(C(=O)N3CCc4cc(-c5nc(C)c(C)[nH]5)sc4-c4ccccc43)cc2)c1 | > 15100 | 6.2 | 1.6 | 
O=C(Nc1ccc(C(=O)N2CCc3cc(-c4nc5cc(C(F)(F)F)ccc5[nH]4)sc3-c3ccccc32)cc1)c1cccnc1N1CC2(CCOCC2)C1 | > 13600 | > 1360 | 3.1 | 
Cc1cnc(N2CC3(CCOCC3)C2)c(C(=O)Nc2ccc(C(=O)N3CCc4cc(-c5nc6ccccc6[nH]5)sc4-c4ccccc43)cc2)c1 | > 14600 | 5.2 | 0.5 | 
CCc1cnc(N2CC3(CCOCC3)C2)c(C(=O)Nc2ccc(C(=O)N3CCc4cc(-c5nc6ccccc6[nH]5)sc4-c4ccccc43)cc2)c1 | > 14300 | 13.3 | 0.7 | 
O=C(Nc1ccc(C(=O)N2CCc3cc(-c4nc5cc(Cl)ccc5[nH]4)sc3-c3ccccc32)cc1)c1cccnc1N1CC2(CCOCC2)C1 | > 14200 | 161 | 1.6 | 
Cc1cccc2[nH]c(-c3cc4c(s3)-c3ccccc3N(C(=O)c3ccc(NC(=O)c5cccnc5N5CC6(CCOCC6)C5)cc3)CC4)nc12 | > 14600 | 52.9 | 0.6 | 
N#Cc1cccc2[nH]c(-c3cc4c(s3)-c3ccccc3N(C(=O)c3ccc(NC(=O)c5cccnc5N5CC6(CCOCC6)C5)cc3)CC4)nc12 | > 14400 | 69 | 0.6 | 
O=C(Nc1ccc(C(=O)N2CCc3cc(-c4nc5ccccc5o4)sc3-c3ccccc32)cc1)c1cccnc1N1CC2(CCOCC2)C1 | > 14900 | > 1500 | 56 | 
Cc1ccc(C(=O)Nc2ccc(C(=O)N3CCc4cc(-c5nc6ccccc6[nH]5)sc4-c4ccccc43)cc2)c(N2CC3(CCOCC3)C2)n1 | > 14600 | 5.2 to 13.1 | 0.3 to 0.8 | 
O=C(Nc1ccc(C(=O)N2CCc3cc(-c4nc5ccccc5[nH]4)sc3-c3ccccc32)cc1)c1cccnc1N1CC2(CCOCC2)C1 | > 14900 | 59.8 | 0.8 | 
O=C(Nc1ccc(C(=O)N2CCc3cc(-c4nc5cnccc5[nH]4)sc3-c3ccccc32)cc1)c1cccnc1N1CC2(CCOCC2)C1 | > 14900 | 844 | 7.6 | 
